Here are results for 30 compounds from ChEMBL document CHEMBL1134859, “Rapid synthesis of triazine inhibitors of inosine monophosphate dehydrogenase” (Bioorg Med Chem Lett, 2002).

pIC50: −log10 of the molar value.

One experiment has as its system CCRF-CEM. In words: Inhibitory activity against human T-lymphoblast CEM cell line using T cell proliferation assay. Format: functional, cell-based. Summed up: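 Human T-lymphoblast CEM cells were grown in RPMI 1640 with 10% heat-inactivated FBS and penicillin/streptomycin, then seeded at 3000 cells/well in 0.5% DMSO. Compounds were tested in triplicate from a 10 uM final top concentration in 3-fold serial dilutions. Cells were kept 72 h in humidified 5% CO2.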

The target of experiment [1] is Inosine-5'-monophosphate dehydrogenase 2 (Homo sapiens, UniProt P12268). In words: Inhibition of human Inosine-5'-monophosphate dehydrogenase 2.

For the compound `CNc1nc(Nc2ccc(-c3cnco3)c(OC)c2)nc(-c2cccc(C)c2)n1`, the pIC50 in the experiment on CCRF-CEM is less than 6.00; in experiment [1] it was 6.89.

With `COc1cc(Nc2nc(-c3ccccc3)nc(N3CCOCC3)n2)ccc1-c1cnco1`, the pIC50 was less than 6.00 in the experiment on CCRF-CEM and 6.72 in experiment [1].

Consider `COc1cc(Nc2nc(-c3ccccc3)nc(N3CCC[C@H]3CO)n2)ccc1-c1cnco1`, for which the pIC50 with CCRF-CEM was less than 6.00; in experiment [1], 7.14.

Consider `COc1cc(Nc2nc(N)n(-c3ccccc3)n2)ccc1-c1cnco1`, for which the pIC50 in the experiment with CCRF-CEM was less than 6.00.

Consider `COc1cc(Nc2nc(-c3ccccc3)nc(N3CCC[C@@H]3CO)n2)ccc1-c1cnco1`, for which the pIC50 is less than 6.00 in the experiment with CCRF-CEM and 7.11 in experiment [1].

On to `CNc1nc(Nc2ccc(-c3cnco3)c(OC)c2)nc(N2CCC[C@@H]2CO)n1`, for which the values for the pIC50 (with CCRF-CEM; in experiment [1]) were less than 6.00 and 6.14, respectively.

With `COc1cc(Nc2nc(NCCc3cccnc3)nc(-c3ccccc3)n2)ccc1-c1cnco1`, the values for the pIC50 (with CCRF-CEM; in experiment [1]) were 5.62 and 7.24, respectively.

For `COc1cc(Nc2nc(OCc3ccccc3)nc(-c3ccccc3)n2)ccc1-c1cnco1`, the pIC50 with CCRF-CEM was less than 6.00; in experiment [1], 7.49.

`COc1cc(Nc2nncc(-c3ccccc3)n2)ccc1-c1cnco1`: the pIC50 with CCRF-CEM was 5.46; in experiment [1], 7.35.

Turning to `COc1nc(Nc2ccc(-c3cnco3)c(OC)c2)nc(-c2ccccc2)n1`, the values for the pIC50 (with CCRF-CEM; in experiment [1]) were less than 6.00 and 7.39, respectively.

On to `CNc1nc(Nc2ccc(-c3cnco3)c(OC)c2)nc(N2CCOCC2)n1`, for which the pIC50 with CCRF-CEM is less than 6.00; in experiment [1], 6.80.

On to `COc1cc(Nc2nc(NCCc3ccccc3)nc(-c3ccccc3)n2)ccc1-c1cnco1`, for which the pIC50 (with CCRF-CEM; in experiment [1]) was less than 6.00 each time.

For the compound `CNc1nc(Nc2ccc(-c3cnco3)c(OC)c2)nc(-c2ccco2)n1`, the negative-log IC50 (pIC50) in the experiment with CCRF-CEM was less than 6.00; in experiment [1], 7.24.

As for `COc1cc(Nc2nc(NCc3ccccc3)nc(-c3ccccc3)n2)ccc1-c1cnco1`, the results for the pIC50 (in the experiment with CCRF-CEM; in experiment [1]) were less than 6.00 and 6.39, respectively.

In the case of `COc1cc(Nc2nc(N)nc(-c3ccccc3)n2)ccc1-c1cnco1`, the values for the pIC50 (in the experiment on CCRF-CEM; in experiment [1]) were less than 6.00 and 7.27, respectively.

Regarding `COC[C@@H]1CCCN1c1nc(Nc2ccc(-c3cnco3)c(OC)c2)nc(-c2ccccc2)n1`, the figures for the pIC50 (with CCRF-CEM; in experiment [1]) were less than 6.00 and 6.54, respectively.

In the case of `COc1cc(Nc2nc(NCCCC(=O)O)nc(-c3ccccc3)n2)ccc1-c1cnco1`, the pIC50 in the experiment on CCRF-CEM is less than 6.00; in experiment [1], 7.11.

On to `COc1cc(Nc2nc(NCCC(=O)O)nc(-c3ccccc3)n2)ccc1-c1cnco1`, for which the results for the pIC50 (in the experiment with CCRF-CEM; in experiment [1]) were less than 6.00 and 6.89, respectively.

On to `CNc1nc(Nc2ccc(-c3cnco3)c(OC)c2)nc(N2CCC[C@H]2COC)n1`, for which the figures for the pIC50 (in the experiment on CCRF-CEM; in experiment [1]) were less than 6.00 and 6.41, respectively.

For the compound `COc1cc(Nc2nc(NCC(=O)O)nc(-c3ccccc3)n2)ccc1-c1cnco1`, the pIC50 in the experiment on CCRF-CEM was less than 6.00; in experiment [1], 6.60.

In the case of `CNc1nc(Nc2ccc(-c3cnco3)c(OC)c2)nc(-c2ccccc2C)n1`, the negative-log IC50 (pIC50) is less than 6.00 in the experiment with CCRF-CEM and 6.51 in experiment [1].

For `CNc1nc(NC)nc(Nc2ccc(-c3cnco3)c(OC)c2)n1`, the figures for the pIC50 (in the experiment with CCRF-CEM; in experiment [1]) were less than 6.00 and 6.21, respectively.

For the compound `COc1cc(Nc2nc(O)nc(-c3ccccc3)n2)ccc1-c1cnco1`, the pIC50 in the experiment with CCRF-CEM is 5.23; in experiment [1], 7.74.

With `COc1c(C)c2c(c(O)c1C/C=C(\C)CCC(=O)O)C(=O)OC2` [MYCOPHENOLIC ACID], the pIC50 in the experiment on CCRF-CEM is 6.41.

For `CNc1nc(Nc2ccc(-c3cnco3)c(OC)c2)nc(N2CCC[C@H]2CO)n1`, the pIC50 in the experiment on CCRF-CEM is less than 6.00; in experiment [1], 6.89.

On to `COc1cc(Nc2nc(-c3ccccc3)nc(N3CCN(C)CC3)n2)ccc1-c1cnco1`, for which the pIC50 in the experiment with CCRF-CEM was less than 6.00; in experiment [1] it was 6.48.

Turning to `COc1cc(Nc2nc(-c3ccccc3)nc(N3CCN(C=O)CC3)n2)ccc1-c1cnco1`, the pIC50 was less than 6.00 in the experiment with CCRF-CEM and 6.80 in experiment [1].

As to `CNc1nc(Nc2ccc(-c3cnco3)c(OC)c2)nc(-c2ccc(C)cc2)n1`, the pIC50 with CCRF-CEM is less than 6.00; in experiment [1] it was 6.77.

Regarding `COc1cc(Nc2nc(-c3ccccc3)nc(N(C)C)n2)ccc1-c1cnco1`, the pIC50 is less than 6.00 in the experiment with CCRF-CEM and 6.57 in experiment [1].

Consider `CNc1nc(Nc2ccc(-c3cnco3)c(OC)c2)nc(-c2ccccc2)n1`, for which the results for the negative logarithm of the IC50 (pIC50) (with CCRF-CEM; in experiment [1]) were less than 6.00 and 7.12, respectively.

By pIC50 is commonly meant −log10 of the IC50, conventionally taken in molar units. A higher pIC50 goes with a low IC50.
